Measured values reported in ChEMBL document CHEMBL4411315, “Discovery of Novel Dual Histone Deacetylase and Mammalian Target of Rapamycin Target Inhibitors as a Promising Strategy for Cancer Therapy” (J Med Chem, 2019).
Calls of active or inactive are those of the source. No cut-off for these calls is given here.

Key:
[1] = tested on: MV4-11; test: Induction of apoptosis in human MV4-11 cells assessed as viable cells at 80 nM after 48 hrs by Annexin V-FITC/propidium iodide staining-based flow cytometric analysis (reference value: 84.1%); format: functional; details: MV4-11, 48 h, read-out: Activity
[2] = tested on: MM1.S; test: Induction of apoptosis in human MM1S cells assessed as early apoptotic cells at 320 nM after 48 hrs by Annexin V-FITC/propidium iodide staining-based flow cytometric analysis (reference value: 0.38%); format: functional
[3] = tested on: MV4-11; test: Induction of apoptosis in human MV4-11 cells assessed as late apoptotic cells at 80 nM after 48 hrs by Annexin V-FITC/propidium iodide staining-based flow cytometric analysis (reference value: 5.03%); format: functional
[4] = tested on: MM1.S; test: Cell cycle arrest in human MM1S cells assessed as accumulation at G0/G1 phase at 1.25 nM after 24 hrs by propidium iodide/RNase staining-based FACS analysis (reference value: 49.22%); format: functional
[5] = tested on: MM1.S; test: Induction of apoptosis in human MM1S cells assessed as necrotic cells at 40 nM after 48 hrs by Annexin V-FITC/propidium iodide staining-based flow cytometric analysis (reference value: 0.32%); format: functional
[6] = tested on: Raji; test: Antiproliferative activity against human Raji cells after 72 hrs by MTT assay; format: functional, cell-based
In short: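 Log-phase cells were plated at 10000-15000 per well and exposed to serial concentrations after 24 h for 72 h. Read-out was MTT for 1-3 h, then 20% SDS overnight and absorbance at 570 nm. IC50 was calculated from growth versus untreated control, as mean ± SEM of at least three independent experiments.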

[7] = tested on: MV4-11; test: Induction of apoptosis in human MV4-11 cells assessed as late apoptotic cells at 20 nM after 48 hrs by Annexin V-FITC/propidium iodide staining-based flow cytometric analysis (reference value: 5.03%); format: functional
[8] = tested on: MM1.S; test: Induction of apoptosis in human MM1S cells assessed as late apoptotic cells at 10 nM after 48 hrs by Annexin V-FITC/propidium iodide staining-based flow cytometric analysis (reference value: 0.42%); format: functional
[9] = tested on: MM1.S; test: Cell cycle arrest in human MM1S cells assessed as accumulation at S phase at 5 nM after 24 hrs by propidium iodide/RNase staining-based FACS analysis (reference value: 24.49%); format: functional
[10] = tested on: MV4-11; test: Cell cycle arrest in human MV4-11 cells assessed as accumulation at G2/M phase at 10 nM after 24 hrs by propidium iodide/RNase staining-based FACS analysis (reference value: 18.79%); format: functional
[11] = molecular target: Protein deacetylase HDAC6 (Homo sapiens, UniProt Q9UBN7); test: Inhibition of recombinant full length HDAC6 (unknown origin) using Ac-peptide-AMC as substrate preincubated for 15 mins followed by substrate addition and measured after 1 hr by fluorescence assay
Protein deacetylase HDAC6, sequence (Q9UBN7 whole entry): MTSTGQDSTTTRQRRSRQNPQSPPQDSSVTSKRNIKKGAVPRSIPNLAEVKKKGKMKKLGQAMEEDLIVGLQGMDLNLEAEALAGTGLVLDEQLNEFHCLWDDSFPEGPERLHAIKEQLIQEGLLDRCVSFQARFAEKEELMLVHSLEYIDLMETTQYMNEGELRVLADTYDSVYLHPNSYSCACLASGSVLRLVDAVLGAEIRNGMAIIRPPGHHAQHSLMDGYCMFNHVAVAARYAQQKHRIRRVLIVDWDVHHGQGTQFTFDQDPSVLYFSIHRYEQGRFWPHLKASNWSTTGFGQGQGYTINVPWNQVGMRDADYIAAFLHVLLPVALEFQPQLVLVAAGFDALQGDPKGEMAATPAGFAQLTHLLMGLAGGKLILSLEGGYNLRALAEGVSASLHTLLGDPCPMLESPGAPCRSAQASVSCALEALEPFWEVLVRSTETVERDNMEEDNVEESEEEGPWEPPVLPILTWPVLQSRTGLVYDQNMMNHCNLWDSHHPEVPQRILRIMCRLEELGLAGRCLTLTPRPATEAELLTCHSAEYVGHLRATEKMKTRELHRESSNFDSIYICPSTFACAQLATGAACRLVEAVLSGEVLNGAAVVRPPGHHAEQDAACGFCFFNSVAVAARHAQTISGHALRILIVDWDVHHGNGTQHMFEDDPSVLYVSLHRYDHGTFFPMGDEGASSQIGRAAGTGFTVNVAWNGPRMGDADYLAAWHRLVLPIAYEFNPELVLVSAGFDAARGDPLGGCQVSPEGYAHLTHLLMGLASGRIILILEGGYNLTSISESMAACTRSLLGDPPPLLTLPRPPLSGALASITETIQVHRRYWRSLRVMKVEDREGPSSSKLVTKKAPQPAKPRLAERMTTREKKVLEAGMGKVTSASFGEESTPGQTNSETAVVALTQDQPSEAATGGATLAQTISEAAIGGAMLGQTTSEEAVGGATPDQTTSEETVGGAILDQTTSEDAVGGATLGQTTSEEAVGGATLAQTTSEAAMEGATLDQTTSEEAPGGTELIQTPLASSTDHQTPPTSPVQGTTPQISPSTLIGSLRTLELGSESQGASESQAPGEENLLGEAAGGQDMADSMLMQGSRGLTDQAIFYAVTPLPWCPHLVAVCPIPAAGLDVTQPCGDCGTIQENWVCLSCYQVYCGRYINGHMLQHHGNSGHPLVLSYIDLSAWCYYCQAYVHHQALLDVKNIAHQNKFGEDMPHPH

[12] = tested on: HCT-116; test: Antiproliferative activity against human HCT116 cells after 72 hrs by MTT assay; format: functional, cell-based; details: HCT-116, 72 h
[13] = tested on: MM1.S; test: Induction of apoptosis in human MM1S cells assessed as necrotic cells at 160 nM after 48 hrs by Annexin V-FITC/propidium iodide staining-based flow cytometric analysis (reference value: 0.32%); format: functional
[14] = molecular target: Histone deacetylase 8 (Homo sapiens, UniProt Q9BY41); test: Inhibition of recombinant full length C-terminal His-tagged human HDAC8 expressed in baculovirus expression system using Ac-peptide-AMC as substrate preincubated for 15 mins followed by substrate addition and measured after 1 hr by fluorescence assay
Histone deacetylase 8, sequence (Q9BY41 whole entry): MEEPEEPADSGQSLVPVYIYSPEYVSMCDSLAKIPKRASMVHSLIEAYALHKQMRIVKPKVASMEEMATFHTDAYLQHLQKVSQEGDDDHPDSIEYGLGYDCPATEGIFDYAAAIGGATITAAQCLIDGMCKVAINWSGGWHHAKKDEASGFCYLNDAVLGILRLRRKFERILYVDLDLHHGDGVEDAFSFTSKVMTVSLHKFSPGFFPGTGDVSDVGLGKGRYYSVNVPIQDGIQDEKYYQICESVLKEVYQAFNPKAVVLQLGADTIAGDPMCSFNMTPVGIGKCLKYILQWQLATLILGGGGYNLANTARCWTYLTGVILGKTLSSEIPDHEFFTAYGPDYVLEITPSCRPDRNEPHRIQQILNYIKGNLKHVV

[15] = tested on: MM1.S; test: Induction of apoptosis in human MM1S cells assessed as late apoptotic cells at 20 nM after 48 hrs by Annexin V-FITC/propidium iodide staining-based flow cytometric analysis (reference value: 0.42%); format: functional
[16] = Toxicity against NOD/SCID mouse xenografted with human MM1S cells assessed as mouse survival at 20 mg/kg, iv administered every 2 days for 5 days; format: organism-based; details: in vivo
In short: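 Female NOD/SCID mice, 5-6 weeks old, received 10^7 MM1S cells in 100 μL serum-free RPMI 1640 s.c. into the right flank. At 100-200 mm3 tumours they were randomised, 6 mice per group. Tumours were measured by caliper every 2 days. At the end, tumours were excised and weighed. Survivors are reported per group.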

[17] = tested on: MV4-11; test: Induction of apoptosis in human MV4-11 cells assessed as viable cells at 20 nM after 48 hrs by Annexin V-FITC/propidium iodide staining-based flow cytometric analysis (reference value: 84.1%); format: functional; details: MV4-11, 48 h, read-out: Activity
[18] = tested on: OCI-AML-3; test: Antiproliferative activity against human OCI-AML3 cells after 72 hrs by MTT assay; format: functional, cell-based; details: OCI-AML-3, 72 h
[19] = tested on: MV4-11; test: Antitumor activity against human MV4-11 cells xenografted in NOD/SCID mouse assessed as tumor growth inhibition at 10 mg/kg, iv administered every 2 days for 6 days and measured every 2 days post last dose by caliper method relative to control; format: functional; details: MV4-11, iv, read-out: TGI
In short: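 Female NOD/SCID mice aged 5-6 weeks received 10^7 MV4-11 cells in 100 μL serum-free IMDM s.c. into the right flank. At 100-200 mm3 the mice were randomized, 6 per group. Dosing was i.v. at 10 mg/kg every 2 days, in saline with 2.5% DMSO and 10% cyclodextrin at pH 9. Tumours were measured by caliper every 2 days, with volume = length × width² × 0.5, and were weighed at sacrifice.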

[20] = molecular target: Serine/threonine-protein kinase mTOR (Homo sapiens, UniProt P42345); test: Inhibition of mTOR in human MV4-11 cells assessed as decrease in p70S6K phosphorylation at Thr 389 residues at 0.01 to 10 uM after 24 hrs by Western blot analysis; format: cell-based
In short: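 Treatment of MV4-11 cells lasted 24 h at 0.01, 0.1, 1 and 10 μM. Lysis in RIPA buffer and BCA quantitation, then 30 μg protein by SDS-PAGE, PVDF transfer, 5% milk block, primary antibody overnight at 4 °C, HRP secondary 1 h and ECL detection. p-p70S6K (T389), p-4EBP1 (S65), p-Akt (S473) and p-ERK were probed.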

[21] = tested on: MV4-11; test: Induction of apoptosis in human MV4-11 cells assessed as early apoptotic cells at 320 nM after 48 hrs by Annexin V-FITC/propidium iodide staining-based flow cytometric analysis (reference value: 10.7%); format: functional
[22] = tested on: MV4-11; test: Induction of apoptosis in human MV4-11 cells assessed as viable cells at 10 nM after 48 hrs by Annexin V-FITC/propidium iodide staining-based flow cytometric analysis (reference value: 84.1%); format: functional; details: MV4-11, 48 h, read-out: Activity
[23] = tested on: OCI-AML2; test: Antiproliferative activity against human OCI-AML2 cells after 72 hrs by MTT assay; format: functional, cell-based; details: OCI-AML2, 72 h
[24] = tested on: MV4-11; test: Induction of apoptosis in human MV4-11 cells assessed as necrotic cells at 160 nM after 48 hrs by Annexin V-FITC/propidium iodide staining-based flow cytometric analysis (reference value: 0.17%); format: functional
[25] = tested on: MM1.S; test: Cell cycle arrest in human MM1S cells assessed as accumulation at G0/G1 phase at 10 nM after 24 hrs by propidium iodide/RNase staining-based FACS analysis (reference value: 49.22%); format: functional
[26] = tested on: MV4-11; test: Induction of apoptosis in human MV4-11 cells assessed as necrotic cells at 40 nM after 48 hrs by Annexin V-FITC/propidium iodide staining-based flow cytometric analysis (reference value: 0.17%); format: functional

`C[C@@H]1CN(C(=O)Nc2ccc(-c3nc(N4CCOCC4)c4cnn(CCCCCCC(=O)NO)c4n3)cc2)CCO1` gave a viability at 0.08 µM [1] of 4.09%, an Activity [2] of 32.2% and an Activity [3] of 56.5%. It also gave an Activity [4] of 53.85%, an Activity [5] of 2.08% and an IC50 [6] of 1.9 nM. For the same molecule, the Activity [7] was 38.4%, the Activity [8] was 1.49% and the Activity [9] was 17.65%. The Activity [10] was 11.11%, the IC50 [11] was 1.8 nM and the IC50 [12] was 17.2 nM. For the same molecule, the Activity [13] was 3.39%, the IC50 [14] was 1.28 nM and the Activity [15] was 4.78%. The Activity [16] was “Non-Toxic”, the viability at 0.02 µM [17] was 20.6% and the IC50 [18] was 9.98 nM. For the same molecule, the inhibition in vivo at 10 mg/kg [19] was 53.1%, the inhibition [20] was “Active” and the Activity [21] was 27.5%. The viability at 0.01 µM [22] was 75.2%, the IC50 [23] was 9.01 nM and the Activity [24] was 1.13%. It also gave an Activity [25] of 66.96% and an Activity [26] of 2.05%.
